Experiment: Toxicity liver stage against HepG2, at 10uM
Type: cell-based
Set-up: test concentration 10 uM, cell line HepG2-A16-CD81EGFP
Conditions: human, HepG2-A16-CD81EGFP cells; read-out: INHIBITION
In short: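 Uninfected HepG2-A16-CD81EGFP cells, 3 × 10^3 per well, 1536-well, plated on prespotted compound at 10 μM final, parasite-free screening media added to match infected plates; puromycin 10 μM positive, DMSO 0.5% negative; run in parallel with 48 h PbLuc assay at 37 °C, 5% CO2; viability by CellTiter-Glo luminescence, normalized to controls.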

SMILES	cytotoxicity at 10 µM
O=C1c2c(O)cc(O)cc2O[C@@H](c2ccc(O)cc2)[C@@H]1O	-0.639%
CNCc1cc(C)n(-c2ccccc2OC)c1C	-45%
Cc1cc(=O)[nH]c(-n2nc(C3CC3)cc2N)n1	-4.84%
Cc1nsc(C(=O)NCCc2ccc(S(N)(=O)=O)cc2)n1	7.11%
CC(C)CN1C(=O)CO[C@@H]2CN(C(=O)NC(C)C)C[C@H]21	-5.27%
Nc1ncccc1C(=O)NCc1cccc(Br)c1	42.6%
Cc1c(C)n(Cc2ccncc2)c2nc3c(c(N)c12)CCCCC3	1.26%
CCC(=O)c1ccc(Br)cc1NN1c2cc(Br)ccc2C(=O)C1(C)OC (stereo not given)	78.6%
O=C(CCn1ncc2c(Cl)cccc21)NCC1CC1	10.6%
Cc1cccc(OCc2ccc(C(=O)N3N=CCC3(O)C(F)(F)F)o2)c1 (stereo not given)	25.2%
CCn1cc(-c2cc(C(F)(F)F)nc(NC3CCCC3)n2)c(C)n1	2.33%
c1ccc(CCN2CCCC2c2cccc(Nc3nccs3)n2)cc1 (stereo not given)	8.91%
CCOc1ccc([C@@H]2N[C@H](c3nccs3)Cc3ccsc32)cc1OC	38%
Cc1cc(C2CCCCN2C(=O)c2ccsc2)nc2nccn12 (stereo not given)	-11.8%
Cc1nccn1-c1nccnc1C1CCN(Cc2ccc(F)cc2)CC1	-5.43%
Cc1cc(-c2cnc(NCc3cccnc3)nc2C(C)C)on1	19.2%
NCCn1nc(C2CCN(Cc3ccc(Cl)c(Cl)c3)C2)c2nccnc21 (stereo not given)	27.7%
COc1c(CNCCc2c[nH]c3cc(F)ccc23)c(C)nn1C	-7.53%
CCc1ccc(C(=O)N2CCC(N(C)C(=O)OC(C)(C)C)C2)o1 (stereo not given)	-48%
CN1CCC(N(Cc2ccco2)S(=O)(=O)c2cc(Br)ccc2Br)CC1	-17.7%
Cc1ccc(OCC(=O)NS(=O)(=O)Cc2ccccc2)cc1	2.07%
CCNC(=O)CN(CC)C(=O)c1cccc(Nc2cnn(C)c2)c1	7.68%

SMILES	cytotoxicity at 10 µM
COc1ccncc1NCc1ccsc1	19%
Cc1nc(COC(=O)c2cccc3c2OCCO3)no1	5.55%
CCc1ccc(CCC(=O)N2CCC(=O)Nc3cccnc32)cc1	-46.7%
O=C(NCc1cccnc1OCC(F)(F)F)N1CCOCC1	-43.4%
CC(C)c1ccc(/C=C/CC(=O)NC2CCS(=O)(=O)CC2)cc1	5.5%
CN1CCOC(CNCCOc2ccc(C#N)cc2)C1 (stereo not given)	9.34%
Cc1ccccc1CC(C)(C)NC(=O)CCOc1cccc(C(N)=O)c1	-4.07%
CCS(=O)(=O)Cc1nc(-c2cnn3c(C)cc(C)nc23)no1	-4.79%
NC(=O)C1CN(c2ccc(Br)cn2)CCO1 (stereo not given)	0.105%
O=C(NCCN1CCOCC1)C(OC1CCCC1)c1ccccc1 (stereo not given)	-2.99%
CCOC(=O)C1CCN(C(=O)CN2CCCC2c2ccccc2C)CC1 (stereo not given)	7.97%
Cc1nc(N2CCC3(CCOC3)C2)c2cc[nH]c2n1 (stereo not given)	-2.95%
CC(=O)N(Cc1ncc(C)o1)C1CCN(Cc2ccc(F)c(F)c2)C1 (stereo not given)	13.4%
COc1ccc(NC(=O)CCC(C)C)c(N2CCN(C(C)=O)CC2)n1	8.43%
Cc1ccc(C(CNCc2ccc(C#N)cc2)N2CCOCC2)s1 (stereo not given)	15.3%
COCc1nc2cc(NCc3scnc3C)ccc2o1	18.6%
Cc1cc(C(=O)Nc2ccc3oc(=O)n(CCN(C)C)c3c2)c(C)o1	-2.22%
Cc1nn(C)c(C)c1C1CCCN1c1ncnc2sccc12 (stereo not given)	44.1%
CC(C)CC(=O)NCc1cccc(OCCN(C)C2CCOCC2)c1	11.5%
NC(=O)C1CCN(Cc2cc3c(cc2Br)OCCO3)C1 (stereo not given)	0.641%
CCOc1cc(CN(C)Cc2ccccc2)ccc1OC(F)F	-14.7%
CCc1nc(C2CCCN2Cc2nc(C(C)(C)C)no2)no1 (stereo not given)	12.9%

SMILES	cytotoxicity at 10 µM
Cc1c(C(C)NC(=O)N2CCN(C3CCCC3)CC2)cnn1C (stereo not given)	3.02%
N#CCSCCCN1CCN(C(=O)c2ccccc2F)CC1	-147%
Cc1noc(-c2ccnc(N3CCC(CN4CCOCC4)CC3)c2)n1	-2.11%
Cc1ccc(OCC(O)COC2CCOCC2)c(Cl)c1 (stereo not given)	-5.27%
CCN(CC)S(=O)(=O)N(C)Cc1ccncc1	0.52%
Cc1ncsc1CNC(=O)NCC1(c2ccc3c(c2)OCO3)CC1	14.3%
CC(=O)N1CCCC(C(=O)N2CCN(Cc3cc(C)on3)CC2)C1 (stereo not given)	-52.2%
COc1ccc(CNc2c(C)nn(C(C)C)c2C)cc1	-37.1%
Cc1ccc2cc(C(=O)N3CCN(C(=O)N(C)C)CC3)ccc2n1	-52.1%
O=C(CN1CCCCC1Cn1cncn1)NC1CCN(C2CC2)CC1 (stereo not given)	-19.3%
Cc1cccc(C(=O)N2CCC3(CC2)CC(c2cnn(C)c2)CO3)c1 (stereo not given)	-78.7%
CNC(=O)N1CCc2nc(C(=O)NCc3cccc(OC)c3)sc2CC1	-84.2%
COc1cc(N2C[C@@H]3COC[C@]3(COc3ccc(C#N)cn3)C2)ncn1	32.2%
CN1CCCN(c2nccc(-c3c[nH]nc3C3CCCCC3)n2)CC1	0.746%
Cc1cccn2c(CC(=O)N3CCC(CCn4cccn4)CC3)cnc12	-53.1%
CCNC(=O)[C@@H]1C[C@H](NC(=O)c2ccc(C)s2)CN1Cc1ccc(C)o1	-5.39%
CC(C)c1nnsc1CN1CCc2[nH]nc(-c3ccc(F)c(F)c3)c2C1	25.9%
Cc1ccc(-c2ccnc(N3CCC4(CC3)CNC(=O)C4)n2)c(C)n1	-5.3%
O=S(=O)(NCc1ccccc1)N1CCCN(c2ccncc2)CC1	-11%
Cc1cnc(N2CCCC(c3ccccc3)C2)nc1-c1ccnn1C (stereo not given)	-1.18%
COC(=O)c1cc(CN2CCN(c3ncccc3C)CC2)ccc1O	-0.503%
CN(Cc1ccc(-n2cccn2)cc1)C[C@@H]1CCCN2CCCC[C@H]12	0.537%

SMILES	cytotoxicity at 10 µM
CCc1ccc(C(=O)N2CCC3(CCC(=O)N(CCN(C)C)C3)CC2)[nH]1	5.96%
Cc1ccc2nc(CN(C)Cc3n[nH]c4c3CCCCC4)[nH]c2c1C	17.1%
COc1ccc2c(c1)OCC(CNc1cc(N)nc(SC)n1)C2 (stereo not given)	34.4%
COc1cccc(OC2CN(C(=O)CCn3cnc4ccccc43)C2)c1	3.67%
Cc1nc(CC(=O)NCc2csc(N3CCCC3)n2)cs1	-5.26%
Cc1ccc2nc(CN3CCC(O)(CN4CCCC4)CC3)cc(O)c2c1	-51.9%
COc1ccc(C(=O)C2CCCN(CCc3ccccc3)C2)c(OC)c1 (stereo not given)	7.8%
Cc1ncnc(NCC(C)N(C)c2ccccc2)c1C (stereo not given)	60.3%
Cc1nn(CCO)cc1CN1CCCC1c1nc2c(C)cccc2[nH]1 (stereo not given)	3.83%
c1ccc(C(Cn2cnnc2)N2CCOCC2)nc1 (stereo not given)	0.997%
CS(=O)(=O)c1ccc(CN2CCCC3(C2)C(=O)Nc2ccccc23)cc1 (stereo not given)	-1.3%
COc1ccc(Cl)cc1-n1nc(C2CCCC2)nc1Cn1cnnn1	-15.5%
CCN1CCC(CC(=O)NCc2nc(C)cc(C)n2)CC1	-8.75%
O=C(NCC1CCCO1)c1coc(Cn2cnc3ccccc32)n1 (stereo not given)	-3.67%
CN1CCN(Cc2n[nH]c(=O)n2CC2CCCCC2)CC1	-47.9%
c1ccc(C2CN(C3CC3)CC3(CCN(Cc4cscn4)CC3)C2)cc1 (stereo not given)	5.58%
CNc1ccc(C(=O)N(C)Cc2ccc3ccccc3n2)cn1	1.5%
O=C1CC2(CCN(CC3CC3)CC2)CN1Cc1cc(F)cc(F)c1	2.34%
C[C@@H]1CN(CC(C)(C)N2CCCCC2)CC[C@@]1(O)C1CC1	-4.6%
COc1ccccc1N1CC(NC(=O)c2cc(C(C)C)nn2C)CC1=O (stereo not given)	52.4%
Cc1ccccc1-n1cc(C2=CCN(CCn3cc[nH]c3=O)CC2)cn1	16.5%
Cc1nc[nH]c1CN1CCOC(c2ccc(Cl)c(Cl)c2)C1 (stereo not given)	0.833%

SMILES	cytotoxicity at 10 µM
CN(c1ccc(C(=O)NCCCN2CCCCC2)c(Cl)c1)S(C)(=O)=O	-0.313%
COc1cccc(CC(=O)N2CCC3(CC2)OCCCC3O)c1OC (stereo not given)	-5.7%
O=C1CC(c2ccc(F)cc2)c2cnn(C3CCCC3)c2N1 (stereo not given)	3.82%
CSCCC1c2nc[nH]c2CCN1Cc1cc(Cl)ccc1O (stereo not given)	23.3%
COc1ccc(CCN2CCCC(CN(C)Cc3ccc(C)o3)C2)cc1 (stereo not given)	-14.5%
Cc1cnn(CC2CN(Cc3cccc(OC(C)C)c3)CCO2)c1 (stereo not given)	-4.83%
O=C1NCCN1C1CCN(CCOc2cccc3ccccc23)CC1	-5.72%
CN(C)c1cc(CNC(=O)Nc2ccc(N3CCCC3)nc2)ccn1	-0.338%
Cc1ccc(C(=O)N2CCC(Oc3ccc(C)c(C)c3)CC2)c(=O)[nH]1	12.9%
Cc1csc(N2CCCN(C(=O)Cc3ccc(C)s3)CC2)n1	-12%
CC(C(=O)Nc1cccc(N2CCCCC2)c1)n1cncn1 (stereo not given)	-7.3%
CN(C)c1cc(CNC(=O)c2cn(-c3ccc(F)cc3)nn2)ccn1	11.5%
CC(C)(C)C(O)CN1CCN(C(=O)c2cccc3[nH]ncc23)CC1 (stereo not given)	5.93%
CC1N(C)C(=O)COC12CCN(Cc1nccs1)CC2 (stereo not given)	-124%
Cc1cc(CN2C[C@@H]3COC[C@]3(CNC(=O)N3CCCC3)C2)no1	-77.5%
c1ccc2c(c1)C(NC1CCCC1)CC21CCNCC1 (stereo not given)	-120%
CC(C)NC(=O)N1CCN(CC2CC2)CC2(CNC(=O)C2)C1 (stereo not given)	2.52%
COCCN1CCc2cc(C(=O)NC(C)C)c(NCC3CC3)nc2CC1	3.22%
Cc1cccc(CN2C(=O)CC[C@@H]3[C@H]2CCN3Cc2ccc(F)cc2)n1	-72.1%
O=C(N1CCCC1)N1CCC2(CCCN(CCOc3ccccc3)C2)C1 (stereo not given)	11.3%
CC(C)CN1CCC2(COCc3cnc(-c4ccccc4)nc32)C1 (stereo not given)	-103%
CN(Cc1cccnc1)C1CC2(CCN(Cc3cccnc3)CC2)C1	-87.2%

Reference: ChEMBL document CHEMBL4513216, “Probing the Open Global Health Chemical Diversity Library for Multistage-Active Starting Points for Next-Generation Antimalarials” (ACS Infect Dis, 2020)
